Measured values from different studies.
Each line is one published result; the experiments were not run side by side.
CDKL2: Cyclin-dependent kinase-like 2 (CDKL2, Homo sapiens, UniProt Q92772)
MAOA: Amine oxidase [flavin-containing] A (MAOA, Homo sapiens, UniProt P21397)
Rps6ka1: Ribosomal protein S6 kinase alpha-1 (Rps6ka1, Rattus norvegicus, UniProt Q63531)
HIPK3: Homeodomain-interacting protein kinase 3 (HIPK3, Homo sapiens, UniProt Q9H422)

SMILES | target | test | setting | measurement | value
Cc1ccc(C(=O)Nc2ccc(CN3CCN(C)CC3)c(C(F)(F)F)c2)cc1C#Cc1cnc2cccnn12 | CDKL2 | enzyme activity | 23.5 nM | remaining activity | 0%
NNCCc1ccc(NC(=O)CCCc2ccccc2)cc1 | MAOA | enzyme activity, inhibitor | – | KI (inactivation) | 2600 nM
Nc1ncnc2occ(-c3ccc(NC(=O)Nc4cc(C(F)(F)F)ccc4F)cc3)c12 | CDKL2 | cell-free assay | 20 µM | remaining signal | 0.6%
O=C(Nc1ccc([N+](=O)[O-])cc1)c1cc(Cl)ccc1O | MAOA | enzyme activity, inhibitor | 1 µM, 20 min | inhibition | 45%
Cc1ccc(NC(=O)c2ccc(C)c(C(F)(F)F)c2)cc1C#Cc1nn(C2CCC(O)CC2)c2ncnc(N)c12 (stereo not shown) | Rps6ka1 | cell-free assay | 10 µM | remaining signal | 20%
CC[C@H](C)[C@H](NC(=O)[C@H](CC(=O)O)NC(=O)[C@@H](NC(=O)[C@H](Cc1ccccc1)NC(=O)[C@H](C)NC(=O)[C@H](Cc1ccccc1)NC(=O)[C@@H]1CCCN1C(=O)[C@H](C)NC(=O)[C@@H](NC(=O)[C@H](CO)NC(=O)[C@H](Cc1ccccc1)NC(=O)[C@H](CCCNC(=N)N)NC(=O)[C@H](CCCNC(=N)N)NC(=O)[C@@H](N)CC(C)C)[C@@H](C)O)[C@@H](C)CC)C(=O)N[C@@H](CC(N)=O)C(=O)N[C@@H](CC(=O)O)C(=O)N[C@H](C(=O)N[C@H](C(=O)N[C@@H](CC(N)=O)C(=O)N[C@@H](Cc1ccccc1)C(=O)O)[C@@H](C)CC)C(C)C | Integrin alpha-V/beta-3 (Homo sapiens, UniProt P05106+P06756) | binding, BLI | – | kon | 1e+06 M⁻¹ s⁻¹
COc1cccc(Nc2nc3cc(C(=O)O)ccc3c3cnccc23)c1 | HIPK3 | enzyme activity, inhibitor, radiometric | 1 µM | remaining activity | 8%
O=C(Nc1ccc(Br)cc1)c1ccccn1 | MAOA | enzyme activity, inhibitor | 1 µM, 20 min | inhibition | 48%
Oc1c(Br)cc(Oc2ccc(Br)cc2Br)cc1Br | Sulfotransferase 1B1 (SULT1B1, Homo sapiens, UniProt O43704) | enzyme activity, substrate | – | Km | 44 µM
CN(C(=O)n1cnc(-c2ccc[n+]([O-])c2)c1)C1CCCCC1 | Fatty-acid amide hydrolase 1 (Faah, Rattus norvegicus, UniProt P97612) | enzyme activity, inhibitor | – | kinact/KI | 1240 M⁻¹ s⁻¹
CCCOc1ccc(OC)c(F)c1C(=O)c1ccc(C(=O)N[C@@H]2CNC[C@H]2NC(=O)c2ccc3[nH]ncc3c2)cc1 | Rps6ka1 | enzyme activity, inhibitor | 50 nM | remaining activity | 106%
O=C(O)c1ccc2c(c1)nc(Nc1ccccc1)c1ccncc12 | HIPK3 | enzyme activity, inhibitor, radiometric | 1 µM | remaining activity | 20%
O=C(Nc1ccccn1)c1ccc(Cl)cc1 | MAOA | enzyme activity, inhibitor | 1 µM, 20 min | inhibition | 13%
Cc1nc2ccc(NC(=O)CCNC(=O)CCCc3ccc(CC(C(=O)O)C(=O)O)cc3)cc2s1 | L-lactate dehydrogenase A chain (LDHA, Homo sapiens, UniProt P00338) | binding, SPR | – | residence time | 0.94 s
O=C(Nc1ccc([N+](=O)[O-])cc1[N+](=O)[O-])c1ccccc1 | MAOA | enzyme activity, inhibitor | 1 µM, 20 min | inhibition | 82%
Oc1cccc(Nc2nc(-c3ccc(F)cc3F)cs2)c1 | Kappa-type opioid receptor (Oprk1, Rattus norvegicus, UniProt P34975) | ligand displacement, radioligand | 10 µM | inhibition | 83%
